# Compound activity deposited in PubChem BioAssay by Johns Hopkins Ion Channel Center.
# TRPC4 block: inhibitors of mouse TRPC4 channel, primary screen, Fluo4 calcium, HEK293 TRPC4beta/mu-opioid cells. Short transient receptor potential channel 4 (Mus musculus), Q9QUQ5. DAMGO-evoked Fluo4 calcium flux; hits give low values. B-score at 10 µM. 300,000 compounds, 0.39% hits;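 active = B-score over 3 SD under the library average, no early fluorescence shift, positive overall ratio signal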
#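 Test system – stable TRPC4beta/mu-opioid receptor HEK293 cells · Probe or stimulus – DAMGO, a submaximal dose followed by a maximal one · Dosing – one concentration per compound · Signal – Fluo4 calcium fluorescence by kinetic imaging, 5 s 1 Hz baseline · Evaluation – per-well B score of integrated baseline-normalized Fluo4 ratio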
# TRPC6 activator: mouse TRPC6 channel activators, primary screen, cell-based, HEK293, membrane potential dye; Short transient receptor potential channel 6 (Mus musculus), Q61143; HEK293-TRPC6 membrane potential dye fluorescence; hits give high values; B-score at 10 µM; 310,000 compounds, 0.13% hits;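 active = B-score of the integrated fluorescence ratio above library mean plus 3 SD, and starting fluorescence ratio within library mean plus 5 SD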;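 note: higher score means more depolarization so channel activation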
# Target sequence (Q61143 whole entry, looked up): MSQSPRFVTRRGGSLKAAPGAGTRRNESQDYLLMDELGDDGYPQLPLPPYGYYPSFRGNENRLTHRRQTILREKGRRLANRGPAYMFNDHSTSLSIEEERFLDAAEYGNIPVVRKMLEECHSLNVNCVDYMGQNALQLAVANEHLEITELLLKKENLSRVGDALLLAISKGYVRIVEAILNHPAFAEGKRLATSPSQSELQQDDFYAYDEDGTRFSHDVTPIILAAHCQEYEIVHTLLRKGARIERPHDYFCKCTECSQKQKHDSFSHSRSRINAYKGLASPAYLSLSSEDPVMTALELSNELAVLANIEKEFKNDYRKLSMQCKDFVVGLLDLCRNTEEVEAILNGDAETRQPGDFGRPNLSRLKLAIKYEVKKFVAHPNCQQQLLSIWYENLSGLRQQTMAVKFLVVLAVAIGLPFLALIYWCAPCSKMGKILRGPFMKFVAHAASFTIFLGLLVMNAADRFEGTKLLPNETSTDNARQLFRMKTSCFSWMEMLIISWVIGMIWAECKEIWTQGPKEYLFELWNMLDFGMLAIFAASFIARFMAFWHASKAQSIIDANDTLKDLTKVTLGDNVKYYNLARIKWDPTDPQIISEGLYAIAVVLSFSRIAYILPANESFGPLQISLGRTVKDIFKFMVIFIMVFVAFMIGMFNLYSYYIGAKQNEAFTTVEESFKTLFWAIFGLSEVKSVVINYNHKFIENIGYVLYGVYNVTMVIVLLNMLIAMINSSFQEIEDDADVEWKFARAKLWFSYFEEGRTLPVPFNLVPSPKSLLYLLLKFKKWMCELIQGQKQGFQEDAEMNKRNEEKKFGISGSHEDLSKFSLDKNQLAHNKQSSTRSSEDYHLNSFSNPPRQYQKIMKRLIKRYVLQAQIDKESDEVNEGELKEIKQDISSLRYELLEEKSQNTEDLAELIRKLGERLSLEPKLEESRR
# TRPC6 inhibitor: mouse TRPC6 channel inhibitors, primary screen, cell-based, HEK293, membrane potential dye; 310,000 compounds, 1.1% hits; ACh-evoked depolarization; hits give low values; Short transient receptor potential channel 6 (Mus musculus), Q61143; B-score at 10 µM; AID 2553, 2010;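 active = B-score under library mean minus 3 SD, initial fluorescence not abnormally high, positive integrated signal ratio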;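 note: B-score derived from integrated fluorescence ratio over the kinetic read; more negative B-score means stronger inhibition of depolarization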
# TRPC4 act: activators of mouse TRPC4 channel, primary screen, Fluo4 calcium, HEK293 TRPC4beta/mu-opioid cells | Short transient receptor potential channel 4 (Mus musculus), Q9QUQ5 | Fluo4 calcium fluorescence; hits give high values | B-score at 10 µM | 310,000 compounds, 0.49% hits | AID 2237, 2010;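 active = B-score above 5 SD of library B-scores, and initial fluorescence ratio not above library mean plus 5 SD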;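 note: positive B-score marks a calcium rise read as TRPC4 activation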
#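 System: HEK293 cells stably co-expressing mouse TRPC4beta and mu-opioid receptor; Schedule: Fluo4 dye loading 45 min at room temperature, 110 s recording; Detection: Fluo4 fluorescence, kinetic; Evaluation: B-scored integrated calcium fluorescence ratio; Controls: buffer (low) and maximal DAMGO (high).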
# TRPC4 PAM: positive allosteric modulators of TRPC4, primary screen, cell-based, mouse TRPC4beta, HEK293 mu-opioid, Fluo-4 calcium | 310,000 compounds, 0.42% hits | DAMGO EC20, Fluo-4 Ca2+ flux; hits give high values | B-score at 10 µM | Short transient receptor potential channel 4 (Mus musculus), Q9QUQ5 | AID 2227, 2009;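 active = B-score of calcium response area above 5 SD of library B-scores, with initial fluorescence ratio within 5 SD of library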;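 note: B-score of integrated fluorescence ratio over time as area under calcium response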
# TRPC4 spec 2: second check of whether TRPC6 inhibitors also affect mouse TRPC4. 920 compounds, 42% hits. inhibition, % at 10 µM. HEK293 TRPC4/MOR, membrane potential dye fluorescence; channel activated by saturating DAMGO dose. shares compounds with TRPC6 inhibitor. AID 2776;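 active = compounds whose fluorescence signal differed from control wells by over 3 SD, either direction, in both duplicate plates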
# TRPC4 spec: mouse TRPC4 modulation by TRPC6 hits, confirmation, selectivity assay for TRPC6 inhibitor project, cell-based, HEK293 TRPC4/mu-opioid, membrane potential dye. activity change, negative = inhibition, % at 10 µM. 920 compounds, 61% hits. shares compounds with TRPC6 inhibitor. membrane potential fluorescence;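 active = rise or fall in signal beyond 3 SD of buffer-only wells in both replicate plates, either sign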;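 note: integrated kinetic ratio of fluorescence range over baseline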
# HEK293 MPD ctr 2-1: nonspecific membrane potential effects, parental HEK293, confirmation, counter-screen for TRPC6 inhibitor project, cell-based, second counter screen; signal change vs control, % at 10 µM; parental HEK293 membrane potential dye fluorescence; maximal acetylcholine challenge after compound addition; 920 compounds, 31% hits; shares compounds with TRPC6 inhibitor; AID 2779, 2010;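 active = membrane potential signal moving either way by over 3 SD of the maximum-effect control, in both duplicate plates, meaning non-specific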
# HEK293 MPD ctr-1: membrane potential modulation in parental HEK293, confirmation, counter-screen for TRPC6 inhibitor project, cell-based | shares compounds with TRPC6 inhibitor | parental HEK293 membrane potential dye fluorescence | membrane potential signal change, % at 10 µM | 920 compounds, 60% hits | AID 2780, 2010;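 active = membrane potential signal shifting up or down by more than 3 SD of buffer-only wells, on both duplicate plates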
# HEK293 MPD ctr-2: parental HEK293 membrane potential modulation, confirmation, counter-screen for TRPC6 modulator project, cell-based | shares compounds with TRPC6 inhibitor | membrane potential dye fluorescence | 2,400 compounds, 51% hits | AID 488924, 2010 | membrane potential signal change, % at 10 µM;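 active = membrane potential signal moves up or down beyond 5 SD from buffer-only wells, on both duplicate plates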
# HEK293 MPD ctr 2-2: parental HEK293 nonspecific activity of TRPC6 modulators, second screen; inhibition, % at 10 µM; shares compounds with TRPC6 inhibitor; 2,400 compounds, 14% hits; membrane potential dye fluorescence; after compound, maximal acetylcholine stimulation;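 active = membrane potential signal drops by more than 5 SD from the mean control signal, in both duplicate plates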;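 note: plate controls were acetylcholine ECmax control wells for no effect and buffer only wells for full effect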
# TRPC4 ctr mod: TRPC4 modulation by TRPC6 hit compounds, confirmation, selectivity assay for TRPC6 modulator project, cell-based, HEK293 TRPC4/mu-opioid, membrane potential dye, mouse | percent change from control (negative = decrease, positive = increase), % at 10 µM | AID 488927, 2010 | membrane potential fluorescence | 2,400 compounds, 69% hits | shares compounds with TRPC6 inhibitor;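 active = membrane potential signal moved up or down beyond 5 SD of buffer control wells, in both duplicate plates, actives on both sides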;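 note: plate controls were assay buffer wells for no effect and DAMGO maximal-effect wells for full effect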
# TRPC4 ctr inh 2: mouse TRPC4 off-target activity of TRPC6 modulators, second screen. shares compounds with TRPC6 inhibitor. HEK293 TRPC4/mu-opioid, membrane potential dye fluorescence; stimulated with maximal-effect DAMGO. inhibition, % at 10 µM. AID 488928. 2,400 compounds, 55% hits;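 active = drop in membrane potential signal beyond 5 SD of the control wells in both duplicate plates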;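 note: TRPC4 counter screen for TRPC6 hits run under conditions tuned for TRPC6 not TRPC4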
# TRPC6 inh conf: mouse TRPC6 channel inhibitors, confirmation, HEK293 cells, membrane potential dye, duplicate; shares compounds with TRPC6 inhibitor; ACh-evoked depolarization; inhibition, % at 10 µM; 3,300 compounds, 43% hits; AID 488960, 2010;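 active = fluorescence ratio falls more than 5 SD below the full-stimulation control mean, in both duplicate runs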;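 note: integrated fluorescence ratio of peak minus minimum over baseline after agonist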
# TRPC6 act confirm: mouse TRPC6 channel activators, confirmation, HEK293 cells, membrane potential dye, duplicate. HEK293-TRPC6 membrane potential dye fluorescence, FDSS. 2,800 compounds, 11% hits. activation, % at 10 µM. shares compounds with TRPC6 inhibitor. AID 488961, 2010;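 active = ratio signal rise beyond 5 SD above unstimulated control wells' mean, seen in both duplicate runs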;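 note: plate controls were buffer EC0 wells for no effect and acetylcholine ECmax response for full effect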
# * = called active by the depositor; i = inactive; nt = no result shown; + = active, no number. Hits are enriched below; roughly 2.3% of the tested compounds scored in any of these assays.
SMILES,TRPC4 block,TRPC6 activator,TRPC6 inhibitor,TRPC4 act,TRPC4 PAM,HEK293 MPD ctr-2,HEK293 MPD ctr 2-2,TRPC4 ctr mod,TRPC4 ctr inh 2,TRPC6 inh conf,TRPC6 act confirm,others
COC(=O)c1cc(C#N)c(Oc2ccccc2)nc1C,i,i,i,i,i,nt,nt,nt,nt,nt,nt,
COc1ccccc1C(=O)COC(=O)CNS(=O)(=O)c1ccc(C)c(C)c1,i,i,i,i,i,nt,nt,nt,nt,nt,nt,
COc1ccc(/C=N/NC(=O)c2nn(-c3ccc(Cl)cc3)c(=O)c3c(N)scc23)cc1,i,i,-5.95*,i,i,-77.0%*,i,-22.0%*,35.5%*,i,i,
Cc1c(OCC(=O)N2C[C@H]3C[C@@H](C2)c2cccc(=O)n2C3)ccc2c3c(c(=O)oc12)CCCC3,i,i,-7*,i,i,nt,nt,nt,nt,76.7%*,nt,TRPC4 spec 2=i;TRPC4 spec=5.1%*;HEK293 MPD ctr 2-1=17.0%*;HEK293 MPD ctr-1=5.9%*
CCCC(O)(CCN1CCOCC1)c1ccc(Cl)cc1 (stereo not given),i,i,i,i,i,nt,nt,nt,nt,nt,nt,
CCOC(=O)c1cnc2c(Cl)cccc2c1NCCCN1CCOCC1,i,i,-6.34*,i,i,-187.0%*,i,-30.5%*,38.0%*,44.0%*,i,
COc1ccccc1NC(=O)Nc1cnccn1,i,i,i,i,i,nt,nt,nt,nt,nt,nt,
CCCN(CCC)CCCNC(=S)Nc1ccc2nc(N3CCCC3)cc(C)c2c1,i,i,-8.01*,i,i,nt,nt,nt,nt,i,i,TRPC4 spec 2=i;TRPC4 spec=-14.8%*;HEK293 MPD ctr 2-1=19.0%*;HEK293 MPD ctr-1=-166.5%*
CCNC(=O)[C@@H]1CCCN1C(=O)[C@H](CCCN=C(N)N)NC(=O)[C@H](CC(C)C)NC(=O)[C@@H](CC(C)C)NC(=O)[C@H](Cc1ccc(O)cc1)NC(=O)[C@H](CO)NC(=O)[C@H](Cc1c[nH]c2ccccc12)NC(=O)[C@H](Cc1cnc[nH]1)NC(=O)[C@@H]1CCC(=O)N1,i,i,i,i,i,nt,nt,nt,nt,nt,nt,
c1ccc2oc(C3=NNC(=NC4CC4)SC3)cc2c1,i,i,-8.42*,i,i,nt,nt,nt,nt,i,i,TRPC4 spec 2=i;TRPC4 spec=i;HEK293 MPD ctr 2-1=i;HEK293 MPD ctr-1=i
CN(Cc1ccc(OC(F)F)cc1)C(=O)c1ccccc1Sc1ccccc1C#N,i,i,i,i,i,nt,nt,nt,nt,nt,nt,
Cc1cccc2sc(N(CCCN(C)C)C(=O)c3cc4ccccc4oc3=O)nc12,i,i,i,i,i,nt,nt,nt,nt,nt,nt,
CCN(CC)c1ccc(-c2sc(Nc3ccccc3)n[n+]2-c2ccc(F)cc2)cc1,i,18.7*,i,i,i,+,i,204.0%*,i,i,225.5%*,
Cc1cccc(NS(=O)(=O)c2cccc(C(=O)NCC3(N4CCCCC4)CCCCC3)c2)c1,i,i,-5.04*,i,i,i,i,i,72.0%*,52.0%*,nt,
Cc1ccc2nc3c(c(N)c2c1)CCN3c1ccccc1,i,i,i,i,i,nt,nt,nt,nt,nt,nt,
COc1ccc(Cl)cc1N(CC(=O)NC(C)(C)C)S(=O)(=O)c1ccc(C)c([N+](=O)[O-])c1,i,i,i,i,i,nt,nt,nt,nt,nt,nt,
Cc1ccc(CNC(=O)CSc2nc3c(sc4ccccc43)c(=O)n2CCCN2CCCC2)cc1,i,i,-5.79*,i,i,i,i,8.0%*,69.0%*,43.0%*,i,
Cc1nnc(SCCn2c(N3CCN(C)CC3)nc3c2c(=O)[nH]c(=O)n3C)s1,i,i,-10.2*,i,i,nt,nt,nt,nt,68.8%*,i,TRPC4 spec 2=74.0%*;TRPC4 spec=-36.2%*;HEK293 MPD ctr 2-1=i;HEK293 MPD ctr-1=-592.0%*
CCCCn1c2c(c(=N)c3ccccc31)CCC2,i,i,-7.18*,i,i,nt,nt,nt,nt,83.3%*,i,TRPC4 spec 2=59.5%*;TRPC4 spec=-28.6%*;HEK293 MPD ctr 2-1=-20.0%*;HEK293 MPD ctr-1=-507.5%*
CCOc1ccc(S(=O)(=O)N2CCC(C(=O)NCc3cccnc3)CC2)cc1C,i,i,i,i,i,nt,nt,nt,nt,nt,nt,
c1ccc(-c2nc(NCCCN3CCOCC3)c3ccccc3n2)cc1,i,i,-11.3*,i,i,-168.0%*,i,-36.0%*,68.0%*,57.5%*,i,
CCOC(=O)c1cn(CC)c2ccc(Br)cc2c1=O,i,i,-5.97*,i,i,-106.0%*,i,-16.5%*,i,i,i,
O=C(C[N+]1(CC#Cc2ccccc2)CCCCC1)c1ccccc1,i,i,i,i,i,nt,nt,nt,nt,nt,nt,
c1cc2c3c(cccc3c1)C(N1CCOCC1)=N2,i,i,-6.83*,i,i,-198.0%*,i,-129.0%*,83.5%*,52.0%*,i,
